Assay results as given in ChEMBL document CHEMBL1131504, “(Z)- and (E)-2-((hydroxymethyl)cyclopropylidene)methyladenine and -guanine. New nucleoside analogues with a broad-spectrum antiviral activity” (J Med Chem, 1998).

What was measured:
[1] = tested on: Daudi; assay: Cytotoxicity on Daudi cells at time of […] in cells not effected by the virus.; type: functional, cell-based; conditions: Homo sapiens
[2] = tested on: HFF; assay: IC50 value was evaluated by measuring the %inhibition of Varicella Zoster virus(VZV) infected HFF cells using plaque reduction assay.; type: functional, cell-based; conditions: Homo sapiens
In short: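 HFF cells plated 2 days earlier and infected with VZV (20–30 plaques/well) for 1 h. Six 1:5 drug dilutions in MEM + 2% FBS, no antibody overlay, duplicate wells; extra medium on day 5, 10 days total at 37 °C. Neutral red stain, plaques counted; IC50 from regression.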

[3] = tested on: HFF; assay: Inhibitory concentration against human cytomegalovirus replication in HFF cells was determined by plaque reduction assay; type: functional, cell-based
In short: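 HFF cells infected with HCMV Towne (~100 pfu/cm2). After adsorption, drug added to duplicate wells at four to eight concentrations; 8–10 days at 37 °C, crystal violet stain, microscopic plaques counted. % plaque reduction vs no-drug control; IC50 by linear regression vs log concentration.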

[4] = tested on: HFF; assay: Inhibitory concentration against human cytomegalovirus replication in HFF cells was determined by cytopathic effect inhibition assay; type: functional, cell-based
In short: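 HFF cells seeded 24 h before; serial 1:5 drug dilutions in MEM + 2% FBS in triplicate, 1 h, then 2500 pfu/well CMV. Incubated 14 days at 37 °C with 50 μL MEM added on day 7; crystal violet stain, read at 630 nm. IC50 from regression.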

[5] = Inhibitory concentration against epstein-barr virus (EBV) infected H-1 cells was determined; type: functional, cell-based; conditions: Homo sapiens
In short: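 H-1 cells (high-yield EBV producer from P3HR-1) kept in log growth, seeded at 2 × 10^5/well with drug in RPMI 1640 + 10% dialyzed FBS for 5 days at 37 °C. Lysates treated with RNase A and proteinase K, slot-blotted, probed with 32P EBV EcoRI C fragment; normalized to Alu DNA vs untreated cells by densitometry.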

[6] = tested on: HFF; assay: Cytotoxicity on stationary HFF cells at time of HCMV plaque enumeration in cells not effected by the virus.; type: functional, cell-based; conditions: Homo sapiens
In short: (§1)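 Visual cytotoxicity scored microscopically on stationary HFF or MEF cells not affected by virus, at the time of HCMV or MCMV plaque enumeration.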

[7] = tested on: HFF; assay: Inhibitory concentration against human cytomegalovirus replication in HFF cells was determined by yield reduction assay; type: functional
In short: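 HFF cells (12 500/well) infected with HCMV at moi 0.5–1 and exposed to compound in duplicate at 100 to 0.14 μM for 4 days at 37 °C. After freeze–thaw, supernatants serially diluted onto fresh HFF monolayers and plaques titered; IC90 reported.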

[8] = tested on: Human alphaherpesvirus 1; assay: Inhibitory concentration against herpes simplex virus type 1 (HSV-1) was determined by enzyme-linked immunosorbent assay (ELISA); type: functional, organism-based
[9] = tested on: CCRF-CEM; assay: Cytotoxicity was measured on CEM cells infected with Herpes Simplex virus […]; type: functional, cell-based; conditions: Homo sapiens
[10] = tested on: HepG2; assay: Inhibitory concentration against hepatitis B virus infected 2.2.15 cells; type: functional, cell-based; conditions: Homo sapiens
In short: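 HBV-producing 2.2.15 cells in MEM + 10% FBS; compounds added on days 6 and 9, 6 days of exposure. Virions in the medium precipitated with PEG/NaCl, DNA extracted, run on 0.8% agarose, Southern blotted with 32P HBV probe, quantified by densitometry.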

[11] = tested on: Vero; assay: Inhibitory concentration against herpes simplex virus type 1 (HSV-1) infected vero cells was determined; type: functional, cell-based; conditions: Chlorocebus sabaeus
In short: (§2)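 Confluent Vero monolayers (RPMI + 5% FBS + 0.1% methylcellulose) infected 1 h with HSV-1 KOS or HSV-2 333 at 20 or 100 pfu/well. Drug overlay in RPMI + 2% dialyzed FBS + 0.1% methylcellulose, 48–72 h at 37 °C, 5% CO2. Crystal violet stain, plaques counted; IC50 by linear regression of % inhibition vs log concentration.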

[12] = tested on: Daudi; assay: Inhibitory concentration against epstein-barr virus (EBV) infected daudi cells was determined; type: functional, cell-based; conditions: Homo sapiens
In short: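 Daudi cells infected with P3HR-1 EBV at 0.1–0.2 moi for 45 min at 37 °C, washed, then incubated 48 h with serially diluted drug in RPMI-1640. Acetone-fixed cells stained with anti-VCA monoclonal antibody and FITC anti-mouse IgG, Evans Blue counterstain; 500 cells counted, VCA-positive fraction used for IC50.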

[13] = tested on: HFF; assay: IC50 value was evaluated by measuring the %inhibition of Human Herpes Virus 6(HHV-6) infected […] cells using ELISA assay; type: functional, cell-based
[14] = tested on: CEM-SS; assay: Cytotoxicity on CEM-SS cells; type: functional, cell-based; conditions: Homo sapiens
In short: (§3)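 Visual cytotoxicity: microscopic inspection of stationary uninfected CEM or CEM-SS cells from suspension cultures.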

[15] = tested on: Vero; assay: Compound was tested against vero cells infected with herpes simplex virus type 2 (HSV-2); type: functional, cell-based; conditions: Chlorocebus sabaeus; in short: as §2
[16] = tested on: KB; assay: Cytotoxicity was evaluated by measuring the inhibition of KB cell growth.; type: functional, cell-based; conditions: Homo sapiens
In short: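 KB cells at 3000–5000/well, overnight at 37 °C, compound added in triplicate at eight concentrations. Growth over 48 h (two population doublings), then ethanol fixation, 0.1% crystal violet stain, eluted dye read at 570 nm; quadruplicate assays. IC50 by linear regression of % inhibition vs log concentration.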

[17] = tested on: HFF; assay: Inhibitory concentration against herpes simplex virus type 1 (HSV-1) infected HFF cells was determined by cytopathic effect inhibition assay; type: functional, cell-based; conditions: Homo sapiens
In short: (§4)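 HFF cells (low passage) seeded 24 h before in MEM + 10% FBS; drug in MEM + 2% FBS, serial 1:5 dilutions in triplicate, 1 h pre-incubation, then HSV-1 or HSV-2 at 1000 pfu/well. Incubated 3 days at 37 °C, crystal violet/ethanol/formaldehyde stain, absorbance at 630 nm; IC50 by linear regression of % inhibition vs log concentration.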

[18] = tested on: HFF; assay: Compound was tested against HFF cells infected with herpes simplex virus type 2 (HSV-2) by cytopathic effect inhibition assay; type: functional, cell-based; conditions: Homo sapiens; in short: as §4
[19] = Cytotoxicity on H-1 cells at time of HCMV plaque enumeration in cells not effected by the virus.; type: functional, cell-based; conditions: Homo sapiens
[20] = tested on: CCRF-CEM; assay: Inhibitory concentration against mitochondrial DNA synthesis CEM cells; type: functional, cell-based; conditions: Homo sapiens
In short: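 CEM cells (2 × 10^5/mL) in RPMI 1640 + 10% dialyzed FBS with compound, re-split with fresh drug on days 4 and 6. On day 8, 1 × 10^5 cells lysed with RNase A and proteinase K, slot-blotted, probed with a mitochondrial DNA-specific probe.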

[21] = tested on: MEF; assay: Inhibitory concentration against murine cytomegalovirus replication in MEF cells was determined by plaque reduction assay; type: functional, cell-based; conditions: Mus musculus
In short: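 MEF cells plated 2 days earlier and infected with MCMV (20–30 plaques/well) for 1 h. Six 1:5 drug dilutions in MEM + 2% FBS, duplicate wells, 7 days at 37 °C, 1.5% neutral red stain, plaques counted; IC50 by linear regression vs log concentration.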

[22] = tested on: MEF; assay: Cytotoxicity on stationary MEF cells at time of MCMV plaque enumeration in cells not effected by the virus.; type: functional, cell-based; conditions: Mus musculus; in short: as §1
[23] = tested on: CCRF-CEM; assay: Cytotoxicity on CEM cells; type: functional, cell-based; conditions: Homo sapiens; in short: as §3

Row | SMILES | IC50 [1] | IC50 [2] | IC50 [3] | IC50 [4] | IC50 [5] | IC50 [6] | IC90 [7] | IC50 [8] | IC50 [9] | IC50 [10] | IC50 [11] | IC50 [12] | IC50 [13] | IC50 [14] | IC50 [15] | IC50 [16] | IC50 [17] | IC50 [18] | IC50 [19] | IC50 [20] | further results
1 | Nc1ncnc2c1ncn2/C=C1\CC1CO (stereo not drawn) | > 230 µM | 90.2 µM | > 100 µM | 395 µM | 3 µM | > 100 µM | > 100 µM | > 100 µM | > 100 µM | > 10 µM | > 100 µM | 71.4 µM | > 100 µM | > 100 µM | > 100 µM | > 100 µM | 36 µM | 395 µM | > 50 µM | > 50 µM | 
2 | Nc1nc(O)c2ncn(/C=C3\CC3CO)c2n1 (stereo not drawn) | > 206 µM | 263 µM | > 100 µM | > 413 µM | > 50 µM | > 100 µM |  | 100 µM | > 100 µM | > 10 µM | > 100 µM | > 206 µM | > 100 µM | > 100 µM | > 100 µM | > 100 µM | > 413 µM | > 413 µM | > 50 µM | > 100 µM | 
3 | Nc1nc(O)c2ncn(/C=C3/CC3CO)c2n1 (stereo not drawn) [SYNGUANOL] | > 214 µM | 61.3 µM | 2.1 µM | 0.04 µM | 0.3 µM | > 100 µM | 1.8 µM | 100 µM | > 100 µM | 10 µM | 85 µM | 5.6 µM | 42.5 µM | > 100 µM | > 100 µM | > 100 µM | 61.7 µM | > 413 µM | > 50 µM | > 100 µM | IC50 [21]: 0.3 µM; IC50 [22]: > 429 µM
4 | Nc1nc(Cl)c2c(ncn2/C=C2/CC2CO)n1 (stereo not drawn) | > 199 µM | > 518 µM | 5 µM | 5.6 µM | 0.7 µM | > 100 µM | 0.8 µM | 31 µM | 80 µM | > 10 µM | 52 µM | 1.2 µM | 50 µM | > 100 µM | 55 µM | > 100 µM | > 79.5 µM | > 79.5 µM | > 50 µM | > 50 µM | IC50 [21]: 0.3 µM; IC50 [22]: 270 µM
5 | Nc1nc2c(ncn2COC(CO)CO)c(=O)[nH]1 [GANCICLOVIR] |  |  | 7.4 µM | 2.6 µM |  |  | 1.6 µM |  |  |  |  |  |  |  |  |  |  |  |  |  | IC50 [21]: 3.4 µM
6 | Nc1nc(Cl)c2ncn(/C=C3\CC3CO)c2n1 (stereo not drawn) | > 199 µM |  | > 100 µM | > 79.5 µM | > 10 µM |  | 11 µM | > 100 µM | 60 µM | > 10 µM | 95 µM | 143 µM |  | > 100 µM | > 100 µM | > 100 µM | > 79.5 µM | > 79.5 µM | < 50 µM |  | 
7 | Nc1ncnc2c1ncn2/C=C1/CC1CO (stereo not drawn) | 368 µM | 2.5 µM | 2.1 µM | 1 µM | 0.2 µM | > 100 µM | 1.1 µM | 33 µM | > 100 µM | 2 µM | 28 µM | 3.2 µM | 14 µM | > 100 µM | 59 µM | 78 µM | < 0.14 µM | 10.6 µM | > 50 µM | > 50 µM | IC50 [21]: 2.1 µM; IC50 [22]: > 92 µM
8 | Nc1ccn([C@H]2CC[C@@H](CO)O2)c(=O)n1 [ZALCITABINE] |  |  |  |  |  |  |  |  |  | 1.4 µM |  |  |  |  |  |  |  |  |  | 0.07 µM | IC50 [23]: 10 µM
